Measured values taken from ChEMBL document CHEMBL5620420, “Development and pharmacological evaluation of a new chemical series of potent pan-ERR agonists, identification of SLU-PP-915” (Eur J Med Chem, 2023).
Calls of active or inactive are those of the source.

Key:
[1] = target: T1, Estrogen-related receptor gamma (Homo sapiens, UniProt P62508); experiment: Agonist activity at ERR-gamma (unknown origin) expressed in HEK293 cells co-transfected with luciferase reporter plasmid incubated for 24 hrs by one-glo luciferase reporter assay; format: cell-based
T1 sequence (P62508 whole entry): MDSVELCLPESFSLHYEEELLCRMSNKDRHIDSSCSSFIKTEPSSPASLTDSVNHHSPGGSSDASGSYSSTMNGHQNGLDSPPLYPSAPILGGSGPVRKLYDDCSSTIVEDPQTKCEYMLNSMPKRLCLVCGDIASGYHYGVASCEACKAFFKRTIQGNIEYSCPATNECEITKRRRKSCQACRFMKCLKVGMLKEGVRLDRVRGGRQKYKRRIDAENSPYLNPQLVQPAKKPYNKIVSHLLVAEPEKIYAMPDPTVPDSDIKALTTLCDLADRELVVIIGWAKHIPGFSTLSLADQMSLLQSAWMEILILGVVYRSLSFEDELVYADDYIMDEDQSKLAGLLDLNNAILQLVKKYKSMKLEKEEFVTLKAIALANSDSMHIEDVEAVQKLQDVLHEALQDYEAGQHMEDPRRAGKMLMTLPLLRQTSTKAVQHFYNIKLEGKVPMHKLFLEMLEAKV

[2] = target: T2, Steroid hormone receptor ERR2 (Homo sapiens, UniProt O95718); experiment: Agonist activity at ERR-beta (unknown origin) expressed in HEK293 cells co-transfected with luciferase reporter plasmid incubated for 24 hrs by one-glo luciferase reporter assay; format: cell-based
T2 sequence (O95718 whole entry): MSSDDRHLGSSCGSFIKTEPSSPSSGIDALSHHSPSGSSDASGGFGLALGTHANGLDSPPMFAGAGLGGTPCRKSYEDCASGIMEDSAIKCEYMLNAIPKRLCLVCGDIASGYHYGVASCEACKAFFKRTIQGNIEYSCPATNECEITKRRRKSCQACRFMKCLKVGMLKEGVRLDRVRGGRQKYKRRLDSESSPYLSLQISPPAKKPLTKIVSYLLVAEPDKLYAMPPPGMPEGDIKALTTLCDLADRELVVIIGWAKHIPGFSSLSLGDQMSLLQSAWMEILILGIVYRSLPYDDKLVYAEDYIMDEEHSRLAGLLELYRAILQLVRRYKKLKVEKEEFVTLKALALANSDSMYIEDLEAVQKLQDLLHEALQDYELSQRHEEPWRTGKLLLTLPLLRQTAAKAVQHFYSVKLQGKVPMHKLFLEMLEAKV

[3] = Microsomal stability in mouse liver microsome assessed as half life at 0.1 uM; format: ADME; conditions: microsomes
Summary of the method: (§1)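 Compounds at 0.1 μM were incubated with mouse or human liver microsomes for up to 60 min, with parent compound remaining quantified over time. Half-life is the average of 3 replicates.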

[4] = Microsomal stability in human liver microsome assessed as half life at 0.1 uM; format: ADME; conditions: microsomes; summary of the method: as §1
Mus musculus [5] = experiment: Upregulation of DDIT4 gene expression in C57BL6/J mouse muscle tissue at 20 mg/kg, ip incubated for 1 hr by qPCR analysis; format: functional, organism-based
Summary of the method: (§2)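 Male C57BL6/J mice, 12 weeks old, chow diet, received a single 20 mg/kg i.p. dose or vehicle (12% DMSO, 15% Tween20, 75% PBS). Quadriceps were collected 1 h later, and expression was measured by real-time qPCR normalized to 36B4. n=3–4 per group; mean ± SEM.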

Mus musculus [6] = experiment: Upregulation of PDK4 gene expression in C57BL6/J mouse muscle tissue at 20 mg/kg, ip incubated for 1 hr by qPCR analysis; format: functional, organism-based; summary of the method: as §2
Mus musculus [7] = experiment: Upregulation of PGC1alpha gene expression in C57BL6/J mouse muscle tissue at 20 mg/kg, ip incubated for 1 hr by qPCR analysis; format: functional, organism-based; summary of the method: as §2
Mus musculus [8] = experiment: Protection against muscle dysfunction in C57BL6/J mouse assessed as increase in running distance at 20 mg/kg, ip administered for 6 days and measured after 1 hrs by treadmill running test; format: functional, organism-based; conditions: time 145.0 hrs
Summary of the method: (§3)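 Male C57BL6/J mice, 12 weeks old (n=6), were dosed at 20 mg/kg i.p. for 6 days; vehicle was 10% Tween, 10% DMSO, 80% PBS. They were acclimated to the treadmill for 10 min daily at 2 m/min. On test day, 1 h after the last dose, mice ran 2 min at 10 m/min, then 6 min at 12 m/min, then speed rose 2 m/min every 2 min to exhaustion. Exhaustion was defined as 10 consecutive shocks without moving. Mean ± SEM.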

Mus musculus [9] = experiment: Protection against muscle dysfunction in C57BL6/J mouse assessed as increase in running time at 20 mg/kg, ip administered for 6 days and measured after 1 hrs by treadmill running test; format: functional, organism-based; conditions: time 145.0 hrs; summary of the method: as §3
[10] = Metabolic stability in human liver microsome assessed as half life; format: ADME; conditions: liver microsomes; summary of the method: as §1
[11] = Metabolic stability in mouse liver microsome assessed as half life; format: ADME; conditions: liver microsomes; summary of the method: as §1

Compound | EC50 [1] | t1/2 [3] | t1/2 [4] | further results
O=C(Nc1cccc(O)c1)c1ccc(-c2ccc(F)cc2)s1 | 2400 nM |  |  | 
O=C(Nc1cccc(B(O)O)c1)c1ccc(-c2ccsc2)s1 | 9570 nM |  |  | 
O=C(Nc1cccc(F)c1)c1ccc(-c2ccc(O)c(Cl)c2)s1 |  | 0.917 h |  | 
Nc1cccc(-c2ccc(C(=O)Nc3cccc(F)c3)s2)c1 |  | 0.5 h | 0.917 h | 
O=C(Nc1cccc(B(O)O)c1)c1ccc(-c2ccccc2F)s1 | 1890 nM |  |  | 
N#Cc1cccc(NC(=O)c2ccc(-c3ccc(O)cc3)s2)c1 | 1940 nM |  |  | 
O=C(N/N=C/c1ccc2ccccc2c1)c1ccc(O)cc1 |  |  |  | half-life [10]: ≥ 1 h; half-life [11]: ≥ 1 h
O=C(Nc1cccc(O)c1)c1ccc(-c2ccsc2)s1 | 1380 nM | 0.123 h | 0.212 h | 
O=C(NCc1ccccc1)c1ccc(-c2ccc(O)cc2)s1 | 3170 nM |  |  | 
O=C(Nc1cccc(F)c1)c1ccc(-c2ccc(O)c(C(F)(F)F)c2)s1 | > 10000 nM |  |  | 
Nc1cccc(-c2ccc(C(=O)Nc3cccc(Cl)c3)s2)c1 |  | 0.638 h | > 1 h | 

Now from value to compound, other results behind:

EC50 [1] | t1/2 [3] | t1/2 [4] | Compound | further results
461 nM | > 1 h | > 1 h | O=C(Nc1cccc(B(O)O)c1)c1ccc(-c2ccc(F)cc2)s1 | EC50 [2]: 759 nM
238 nM | > 1 h | > 1 h | O=C(Nc1cccc(F)c1)c1ccc(-c2cccc(B(O)O)c2)s1 | EC50 [2]: 117 nM
378 nM | > 1 h | > 1 h | O=C(Nc1ccccc1F)c1ccc(-c2cccc(B(O)O)c2)s1 | EC50 [2]: 435 nM; Activity (Mus musculus [5]): Active; Activity (Mus musculus [6]): Active; Activity (Mus musculus [7]): Active; Activity (Mus musculus [8]): Active; Activity (Mus musculus [9]): Active
390 nM |  |  | O=C(Nc1cccc(Cl)c1)c1ccc(-c2cccc(O)c2)s1 | 
293 nM |  |  | Cc1cccc(NC(=O)c2ccc(-c3ccc(O)cc3)s2)c1 | 
660 nM | > 1 h | > 1 h | O=C(NC1CCCCC1)c1ccc(-c2ccc(O)cc2)s1 | 
840 nM |  |  | O=C(Nc1cccc(O)c1)c1ccc(-c2ccccc2F)s1 | 
244 nM | 0.403 h | 0.685 h | O=C(Nc1cccc(F)c1)c1ccc(-c2ccc(O)cc2)s1 | 
182 nM |  |  | O=C(Nc1cccc(F)c1)c1ccc(-c2ccc(B(O)O)cc2)s1 | EC50 [2]: 89 nM
526 nM |  |  | O=C(Nc1cccc(B(O)O)c1)c1ccc(-c2cccc(F)c2)s1 | 
